Assay results gathered from unrelated publications.
Compare with care: the assays were run in different laboratories.
MAOB: Amine oxidase [flavin-containing] B (MAOB, Homo sapiens, UniProt P27338)

O=[N+]([O-])c1cc(Cl)c(O)c(Cl)c1  IC50 (Sulfotransferase 1A1 (SULT1A1, Homo sapiens, UniProt P50225, R213H); enzyme activity, inhibitor): 0.7 µM
O=c1c2ccccc2[nH]c(=S)n1-c1ccccc1  IC50 (Serine protease 1 (PRSS1, Bos taurus, UniProt P00760); enzyme activity, inhibitor): 84.5 µM
C#CCNc1nc(NCCCC2CCN(Cc3ccccc3)CC2)c(C#N)c(-c2ccccc2)c1C#N  IC50 (MAOB; enzyme activity, inhibitor, fluorescence; with preincubation): > 100 µM
Cc1cc(SCc2sc(-c3ccc(C(F)(F)F)c(F)c3)nc2C)ccc1OCC(=O)O  IC50 (Retinoic acid receptor RXR-alpha (RXRA, Homo sapiens, UniProt P19793); reporter gene, antagonist, luciferase): 22.9 µM
COc1cc(C(=O)N2CC[C@@H](O)[C@@H](N)C2)cc2nc(-c3cc4ccccc4n3CC3CC3)n(C)c12  IC50 (MAOB; enzyme activity, inhibitor): 15.8 µM
CSCC[C@@H]1NC(=O)[C@H](Cc2c[nH]c3ccccc23)NC(=O)[C@H](CCCCN)NC(=O)[C@@H](NC(=O)[C@H](C)N)CSSC[C@@H](C(=O)NCC(=O)NCC(=O)NCC(N)=O)NC(=O)[C@H](Cc2ccc(O)cc2)NC(=O)CNC(=O)[C@H](CCC(=O)O)NC(=O)[C@H](CCC(=O)O)NC1=O  IC50 (Lysine-specific demethylase 4C (KDM4C, Homo sapiens, UniProt Q9H3R0); enzyme activity, inhibitor, TR-FRET): ~520 µM
[Ba+2].[Cl-].[Cl-]  IC50 (Inward rectifier potassium channel 2 (KCNJ2, Homo sapiens, UniProt P63252); ion current, inhibitor): 8.2 µM
C#CCN(C)c1nc(NCCCCC2CCN(Cc3ccccc3)CC2)c(C#N)c(-c2ccccc2)c1C#N  IC50 (MAOB; enzyme activity, inhibitor, fluorescence; with preincubation): > 100 µM
O=c1c2ccccc2[se]n1-c1ccccc1  IC50 (ung (Escherichia coli, UniProt P12295); enzyme activity, inhibitor): > 200 µM
C#CCNc1nc(NCCC2CCN(Cc3ccccc3)CC2)c(C#N)c(-c2ccccc2)c1C#N  IC50 (MAOB; enzyme activity, inhibitor, fluorescence; with preincubation): > 100 µM
CC[C@H](C)[C@H](NC(=O)[C@H](Cc1c[nH]c2ccccc12)NC(=O)[C@H](C)NC(=O)[C@@H]1CSCC(=O)N[C@@H](Cc2ccc(O)cc2)C(=O)NCC(=O)N[C@@H](CCC(N)=O)C(=O)N[C@@H](CO)C(=O)N[C@@H](Cc2c[nH]cn2)C(=O)N[C@@H](CO)C(=O)N[C@@H](C)C(=O)N[C@@H](Cc2c[nH]c3ccccc23)C(=O)N1)C(=O)N[C@@H](CC(N)=O)C(=O)N[C@@H](Cc1ccc(O)cc1)C(=O)N[C@@H](CC(N)=O)C(=O)N1CCC[C@H]1C(N)=O  IC50 (Pancreatic alpha-amylase (Homo sapiens, UniProt P04746); enzyme activity, inhibitor, absorbance): 6 µM
CCOc1ccccc1OCCN[C@H](C)Cc1ccc(OC)c(S(N)(=O)=O)c1  IC50 (Beta-1 adrenergic receptor (ADRB1, Homo sapiens, UniProt P08588); ligand displacement, radioligand): 2.5 µM
C#CCNc1nc(NCCCCC2CCN(Cc3ccccc3)CC2)c(C#N)cc1C#N  IC50 (MAOB; enzyme activity, inhibitor, fluorescence; with preincubation): > 50 µM
